The campaign covered roughly 260,000 compounds. About 960 (0.37%) were called active. The sample as a whole holds a higher share of actives than the screen did. A number with no mark means an inactive call.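 Rule for the calls: active = mean E-selectin-positive cell signal at least 10% of the positive control, reached in at least 60% of replicates, without over 20% cell loss; inconclusive = no rule given, readout overlaps actives, possibly toxicity-flagged; inactive = the rest, including those meeting only one limit.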

E-selectin (Homo sapiens), sequence (P16581 whole entry, looked up): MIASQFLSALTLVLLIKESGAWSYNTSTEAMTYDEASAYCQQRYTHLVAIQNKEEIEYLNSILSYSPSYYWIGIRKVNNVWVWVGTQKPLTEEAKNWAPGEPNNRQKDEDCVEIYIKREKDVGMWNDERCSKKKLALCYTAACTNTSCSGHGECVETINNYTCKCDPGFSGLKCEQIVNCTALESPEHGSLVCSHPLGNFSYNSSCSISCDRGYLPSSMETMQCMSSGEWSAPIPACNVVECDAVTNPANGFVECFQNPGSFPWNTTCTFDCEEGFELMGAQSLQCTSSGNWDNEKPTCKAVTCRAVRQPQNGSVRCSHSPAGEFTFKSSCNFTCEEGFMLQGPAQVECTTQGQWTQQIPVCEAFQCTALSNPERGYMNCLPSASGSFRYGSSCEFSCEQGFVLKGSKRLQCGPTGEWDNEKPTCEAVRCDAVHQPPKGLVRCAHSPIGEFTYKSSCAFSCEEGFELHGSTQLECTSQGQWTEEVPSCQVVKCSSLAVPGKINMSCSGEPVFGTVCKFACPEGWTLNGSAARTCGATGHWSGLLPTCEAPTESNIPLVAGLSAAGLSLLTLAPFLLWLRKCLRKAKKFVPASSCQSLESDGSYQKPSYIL

The experiment has as its target E-selectin (Homo sapiens) (UniProt P16581). Nature of the experiment: E-selectin induction in HUVECs, primary screen, imaging, HUVEC, immunofluorescence imaging, single point (AID 686992).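 Note: signal is the percent of cells scored E-selectin positive by PE staining.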 The conditions noted are these: at 7.58 µM, stronger effect = higher value, normalized: neutral wells 0, TNF-alpha wells 100. In a few lines: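 assay system = HUVEC, human umbilical vein endothelial cells | input = 3,000 HUVEC seeded per well | medium = EGM-2 growth medium on 0.1% gelatin-coated wells | dosing = one compound dose added by pin transfer | signal = immunofluorescence imaging | read-out basis = % PE-positive cells | control set = TNF-alpha, DMSO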
For the compound `O=C(c1ccccc1)N1C[C@H]2[C@@H](c3ccccc31)[C@H](CO)N2Cc1ccccc1F`, the activation was 0.376%. `COc1ccc(-c2ccccc2C2Cc3nnccc3CN2C(=O)Nc2ccccc2)cc1` (centres undefined): the activation was -0.134%. Turning to `C[C@H]1CN([C@@H](C)CO)C(=O)Cc2cc(NC(=O)CCC(F)(F)F)ccc2O[C@H]1CN(C)C(=O)NC1CCCCC1`, the activation is 0.0445%. The figure for `CCc1nc2c(OCCOc3ccccc3)cccn2c1N(C)C(=O)c1ccc(OC)cc1` is -0.197%; for `O=C(N[C@H]1C=C[C@@H](CC(=O)N2CCc3ccccc3C2)O[C@@H]1CO)C1CCOCC1` it is -0.136%. Next, `COc1cccc2c1C(=O)c1c(O)c3c(c(O)c1C2=O)CC(O)(C(C)=NNC(=O)c1ccc(Cl)c(Cl)c1)CC3OC1CC(N)C(O)C(C)O1` (centres undefined): 160% (active); `CCNS(=O)(=O)c1ccc(CCC(=O)N2CCN(c3cc(Cl)ccc3C)CC2)cc1`: -0.168%. For the compound `Cc1coc2cc3oc(=O)c(CCC(=O)O)c(C)c3cc12`, the activation was 0.29%. Regarding `O=C(NCCN1CCOCC1)c1ccc2c(c1)N(Cc1cccc(Cl)c1)C(=O)c1ccccc1S2(=O)=O`, the activation is 0.148%. Next, `C[C@@H]1CN([C@@H](C)CO)C(=O)Cc2cc(NC(=O)Nc3ccc(C(F)(F)F)cc3)ccc2O[C@H]1CN(C)C(=O)Nc1ccc(F)cc1`: -0.224%; `C[C@H]1CN([C@@H](C)CO)C(=O)Cc2cc(NC(=O)Cc3cn(C)c4ccccc34)ccc2O[C@@H]1CN(C)Cc1ccc(C(F)(F)F)cc1`: 12.9%; `CC(C)NC(=O)N(C)C[C@H]1Oc2ccc(NC(=O)CCC(F)(F)F)cc2CC(=O)N([C@@H](C)CO)C[C@@H]1C`: 50.4% (active). The figure for `N#C[C@@H]1[C@@H](c2ccccc2)[C@H](CO)N1C(=O)c1cc(Cl)cc(Cl)c1` is 0.0965%; for `Cc1nc(-c2ccc(F)cc2)c(CC(=O)N2CCN(S(=O)(=O)c3ccc(F)cc3)CC2)s1` it is -0.541%; for `O=C(Nc1ccc(S(=O)(=O)N2CCCCC2)cc1)C1CC(=O)N(c2ccc(F)cc2)C1` (centres undefined) it is -0.119%. Next, `COc1ccccc1CCn1cnc(-c2ccccc2)c1C(C)C`: -0.038%; `CN(C)C(=O)c1ccc(-c2ccccc2[C@H]2[C@@H](CO)N(C(=O)C3CCCCC3)[C@H]2C#N)cc1`: 0.141%; `CN(Cc1cccc2ncccc12)C(=O)CC1C(=O)NCCN1Cc1ccc(F)cc1` (centres undefined): 365% (active). As to `C[C@@H]1CN([C@@H](C)CO)C(=O)c2cc(-c3cccc(F)c3)cnc2O[C@@H]1CN(C)Cc1ccccc1`, the activation was -0.282%. For the compound `CO[C@H]1CN(C)C(=O)c2cc(NC(=O)c3cc(C)on3)ccc2OC[C@@H](C)N(C(C)=O)C[C@H]1C`, the activation is -0.127%. Next, `CCC(=O)Nc1ccc2c(c1)C(=O)N(C)[C@@H]1CC[C@@H](CC(=O)NCCN3CCCCC3)O[C@@H]1CO2`: -0.0795%; `COC(=O)C1=C(C)N(Cc2ccc(C(F)(F)F)cc2)C(=NCc2ccc(C(F)(F)F)cc2)NC1c1cccc(Cl)c1` (centres undefined): -0.458%. Next, `C[C@H]1CN([C@@H](C)CO)C(=O)c2cccc(NS(=O)(=O)c3cn(C)cn3)c2O[C@@H]1CN(C)C(=O)Nc1ccc(F)cc1`: 46.9% (active); `COc1cccc2cc(S(=O)(=O)c3ccc(C)cc3)/c(=N/NS(=O)(=O)c3ccc(C)cc3)oc12`: 0.616%.

For the compound `CC(C)NC(=O)N(C)C[C@@H]1Oc2c(NC(=O)c3cnccn3)cccc2C(=O)N([C@@H](C)CO)C[C@@H]1C`, the activation was 88.4% (active). As to `CCCC(=O)Nc1ccc2c(c1)C(=O)N(C)[C@@H]1CC[C@H](CC(=O)Nc3cn(C)nc3C)O[C@H]1CO2`, the activation was -0.018%. The figure for `O=C(O)C1CCC(CNS(=O)(=O)c2ccc(Br)cc2)CC1` (centres undefined) is -0.071%. Consider `COc1ccc(CCCNC(=O)C2Cc3c(-c4cccc(C(N)=O)c4)ccnc3O2)cc1` (centres undefined), for which the activation is 0.751%. Next, `COC(=O)c1ccc2nc(-c3ccc(Cl)cc3)c(Cc3cccc(F)c3)n2c1`: -0.152%; `Cc1nc(N2CCN(c3ccccn3)CC2)c2c(C)c(C(=O)Nc3ccc(F)cc3)sc2n1`: 86% (active); `CCOC(=O)[C@H]1Nc2ccc(Cl)cc2[C@@H]2[C@H]1C1CC(c3ccccc31)N2C(=O)OCc1ccccc1` (some centres undefined): -3.61%. The figure for `C[C@H](CO)N1C[C@H](C)[C@@H](CN(C)S(=O)(=O)c2ccc([N+](=O)[O-])cc2)OCc2ccccc2-c2c(n(C)c3ccccc23)C1=O` is 0.251%; for `CCCCCCNC(=O)O[C@H]1CN(C(=O)OC(C)C)N(C(=O)OC(C)C)[C@@H]2CN(S(=O)(=O)c3ccc(C)cc3)C[C@]12O` it is 0.079%.

Consider `Cc1[nH]nc2c1C(c1ccc(Br)cc1)NC2=O` (centres undefined), for which the activation was -0.228%. The figure for `CC(C)(C)OC(=O)N[C@H](C(=O)OC(C)(C)C)c1ccc(Br)cc1` is 0.0795%. The figure for `C[C@H](CO)N1C[C@H](C)[C@@H](CN(C)C(=O)NC2CCCCC2)Oc2c(NC(=O)Nc3ccc(F)cc3)cccc2C1=O` is 42.3% (active). Take `CCOC(=O)C(=Cc1ccccc1)C(=O)c1ccccc1`: the activation is -0.023%.

Consider `COCCCNC(=O)C1CCC(CNS(=O)(=O)c2ccc(OC)cc2)CC1` (centres undefined), for which the activation is -0.0375%. Next, `C[C@H](CO)N1C[C@H](C)[C@H](CN(C)Cc2ccc(C(=O)O)cc2)Oc2ccc(NC(=O)NC3CCCCC3)cc2C1=O`: 1.59%; `Cc1cccc(NS(=O)(=O)c2cccc(C(=O)NNC(=O)c3ccccc3O)c2)c1`: -0.07%; `COc1ccc2sc(-c3ccc(N(C)C)cc3)c(-c3ccc4cc[nH]c4c3)c2c1`: 0.675%. As for `C[C@@H](CN1C2=NC[C@@H](Cc3ccccc3)N2C[C@H]1Cc1ccc(O)cc1)NC(=O)CCC1CCCCC1`, the activation is -4.54%. Next, `CCN(CC)c1ccc(NC(=O)CN2CCN(c3ccccn3)CC2)cc1`: 0.001%; `COc1ccc(NC(=O)N(C)C[C@@H]2OCCCC[C@@H](C)Oc3ccc(NS(C)(=O)=O)cc3C(=O)N([C@@H](C)CO)C[C@H]2C)cc1`: 0.098%; `N#C[C@@H]1[C@@H](c2ccc(-c3ccccc3F)cc2)[C@@H](CO)N1C(=O)c1ccccn1`: 0.692%. Next, `C[C@H](CO)N1C[C@H](C)[C@@H](CN(C)Cc2ccc(C(=O)O)cc2)Oc2ccc(NC(=O)Cn3cnnn3)cc2CC1=O`: 2.12%; `O=C(c1ccccc1)N1C[C@@H]2[C@H](c3ccccc31)[C@@H](CO)N2Cc1cc(F)ccc1F`: 0.162%; `O=C(Cc1ccc(-n2c(=O)c3sccc3n(Cc3ccc(F)cc3)c2=O)cc1)NCc1ccco1`: 159% (active). The figure for `COc1ccc(NC(=O)CCCOc2ccc(C(C)=O)cc2)cc1S(=O)(=O)N1CCCCC1` is -6.06%; for `O=C(NN=Cc1ccco1)C(=O)Nc1ccc(Cl)c([N+](=O)[O-])c1` it is -0.0805%; for `CCOc1ccc(NC(=O)CC2C(=O)N(c3ccccc3)C(=O)N2CCOC)cc1` (centres undefined) it is -0.224%.

With `CNS(=O)(=O)c1ccc(NC(=O)C2CC(=O)N(c3ccc(Cl)cc3)C2)cc1` (centres undefined), the activation was 35.7% (active).

Turning to `COc1ccc(N2CCN(C(=O)c3ccccc3NC(=O)C3=C(C)OCCS3)CC2)cc1`, the activation is 54.3% (active). The figure for `O=C(CCCn1c(=O)c2sccc2n(CC(=O)NCC2CCCO2)c1=O)NCc1ccco1` (centres undefined) is 8.64%. Next, `C[C@H]1CN([C@@H](C)CO)C(=O)c2cc(Br)cnc2O[C@H]1CN(C)Cc1cccc(F)c1`: 87.1% (active); `Nc1nc2c(ncn2[C@@H]2O[C@H](C(=O)N[C@@H](Cc3ccccc3)C(=O)NCc3ccccc3)[C@@H](O)[C@H]2O)c(=O)[nH]1`: -0.0025%; `COc1ccc(NC(=O)C(c2ccncc2)n2c(=O)c(-c3cc4ccccc4[nH]3)nc3ccccc32)cc1` (centres undefined): 0.124%. Next, `Cc1ccc(C(=O)N2CCCc3ccccc32)c(Cl)c1`: -0.261%; `CCC(C)CN1C(=O)CSCC1(C)C(=O)NCc1ccccc1` (centres undefined): 0.0415%; `COc1ccc(C2=NN(C(=O)c3cccnc3)C(c3ccccc3)C2)cc1` (centres undefined): -2.28%. On to `C[C@H](CO)N1C[C@H](C)[C@@H](CN(C)Cc2ccc(C(F)(F)F)cc2)Oc2ccc(NC(=O)CCN3CCOCC3)cc2C1=O`, for which the activation is 3.76%. The figure for `C=CCC[C@H](CCCCC)OC(=O)/C=C/[C@H](O)[C@@H](O)C[C@@H](O)CC=C` is -5.32%; for `COc1ccc(-c2nnc3n2CCCCC3)cc1` it is 31.2% (active); for `C[C@H]1CN([C@@H](C)CO)C(=O)c2cccc(NC(=O)Nc3ccc(C(F)(F)F)cc3)c2O[C@H]1CN(C)C(=O)NC1CCCCC1` it is -0.0925%. In the case of `COCCn1c(SCC(=O)c2[nH]c(C)c(C(C)=O)c2C)nc2ccccc2c1=O`, the activation was -0.059%. Next, `C[C@@H]1CCCCO[C@@H](CN(C)C(=O)CCCN(C)C)[C@H](C)CN([C@@H](C)CO)C(=O)c2cc(NC(=O)Nc3ccccc3)ccc2O1`: -0.0275%; `C[C@@H]1CN([C@H](C)CO)C(=O)c2cccc(NS(C)(=O)=O)c2O[C@@H]1CN(C)C(=O)Nc1cccc2ccccc12`: 91.3% (active). The figure for `O=C(NC1CCCC1)[C@@H]1[C@@H](CO)[C@@H]2Cn3c(ccc(-c4ccc(F)cc4)c3=O)[C@H]1N2Cc1cocn1` is 0.192%; for `O=C(c1ccco1)N1CCN(C(=S)Nc2cc(F)cc(F)c2)CC1` it is -1.13%; for `CS(=O)(=O)N1[C@H](CO)[C@H](c2ccccc2)C12CN(C(=O)C1CC1)C2` it is 0.098%. Next, `CCC(=O)Nc1ccc2c(c1)OC[C@H](C)N(CC1CCOCC1)C[C@@H](C)[C@@H](OC)CN(C)C2=O`: 0.195%.

Turning to `COc1ccccc1S(=O)(=O)N[C@@H]1CC[C@H](CCn2cc(C3CCCC3)nn2)O[C@H]1CO`, the activation is -0.101%. Next, `Cc1ccc(C)c(C(O)c2ncc(-c3cccc4ccccc34)[nH]2)c1` (centres undefined): -0.22%.

Turning to `C[C@H](CO)N1C[C@H](C)[C@@H](CN(C)C(=O)Nc2cccc3ccccc23)Oc2c(NS(=O)(=O)c3ccccc3)cccc2C1=O`, the activation was -0.43%.
